# Data published in ChEMBL document CHEMBL4371071, “Muscarinic agonist, (±)-quinuclidin-3-yl-(4-fluorophenethyl)(phenyl)carbamate: High affinity, but low subtype selectivity for human M1 - M5 muscarinic acetylcholine receptors” (Bioorg Med Chem Lett, 2019).
# pKi: −log10 of the molar value. The source made the active and inactive calls. The rule behind the calls is not given here.
# Tests used:
# [1] = target: T1, Muscarinic acetylcholine receptor (Rattus norvegicus) (UniProt P08482+P08483+P08485+P08911+P10980); assay: (§1) Agonist activity at muscarinic acetylcholine receptor in superfused rat striatal slices assessed as augmentation of oxotremorine-induced [3H]DA release at 0.1 to 10 uM preincubated for 35 mins in presence of [3H]DA followed by oxotremorine addition and measured after 25 mins by liquid scintillation spectroscopic method
# How it was run: (§2)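 Rat striatal slices (500 µm) in Krebs' buffer pH 7.4 at 34 °C for 60 min, with 0.1 µM [3H]DA over the final 30 min. Superfused at 0.6 mL/min with 10 µM nomifensine and 10 µM pargyline; 5-min fractions. Basal outflow taken over 15 min, then test agent 35 min, then 100 µM oxotremorine 25 min. Overflow = summed radioactivity minus basal, by scintillation; n = 4–10.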
# [2] = target: T2, Muscarinic acetylcholine receptor M1 (Homo sapiens, UniProt P11229); assay: Displacement of [3H]NMS from human M1 AChR expressed in CHO cell membranes after 1 to 2 hrs by liquid scintillation spectrometry method; assay type: cell-based
# T2 sequence (P11229 whole entry): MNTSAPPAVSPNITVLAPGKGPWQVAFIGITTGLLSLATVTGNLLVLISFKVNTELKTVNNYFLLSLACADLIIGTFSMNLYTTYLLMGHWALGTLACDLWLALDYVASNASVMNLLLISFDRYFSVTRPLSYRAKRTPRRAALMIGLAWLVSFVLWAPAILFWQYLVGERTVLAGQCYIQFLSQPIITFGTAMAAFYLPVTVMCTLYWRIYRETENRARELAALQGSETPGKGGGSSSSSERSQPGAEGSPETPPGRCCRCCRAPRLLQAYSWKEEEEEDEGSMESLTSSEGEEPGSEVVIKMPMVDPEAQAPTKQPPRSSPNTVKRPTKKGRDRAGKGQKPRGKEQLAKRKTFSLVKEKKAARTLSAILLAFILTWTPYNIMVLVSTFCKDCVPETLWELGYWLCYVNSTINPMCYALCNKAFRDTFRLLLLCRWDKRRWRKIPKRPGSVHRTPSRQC
# [3] = target: T3, Muscarinic acetylcholine receptor M4 (Homo sapiens, UniProt P08173); assay: Displacement of [3H]NMS from human M4 AChR expressed in CHO cell membranes after 1 to 2 hrs by liquid scintillation spectrometry method
# T3 sequence (P08173 whole entry): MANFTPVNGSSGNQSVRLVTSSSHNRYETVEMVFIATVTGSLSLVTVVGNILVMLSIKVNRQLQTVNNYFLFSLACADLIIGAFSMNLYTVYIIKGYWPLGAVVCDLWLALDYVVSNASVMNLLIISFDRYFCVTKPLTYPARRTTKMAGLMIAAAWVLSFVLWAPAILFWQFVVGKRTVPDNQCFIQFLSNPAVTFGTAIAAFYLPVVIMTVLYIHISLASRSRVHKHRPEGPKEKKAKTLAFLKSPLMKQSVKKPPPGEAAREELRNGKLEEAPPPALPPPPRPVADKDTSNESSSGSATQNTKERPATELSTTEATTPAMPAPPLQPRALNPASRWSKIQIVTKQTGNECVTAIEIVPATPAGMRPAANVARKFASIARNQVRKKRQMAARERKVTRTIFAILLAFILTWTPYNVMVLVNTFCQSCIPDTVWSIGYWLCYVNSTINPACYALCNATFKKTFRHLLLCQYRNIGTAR
# How it was run: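 Human M4-expressing CHO membranes (20 µg protein/well) incubated 2 h at 25 °C with 0.3 nM [3H]NMS and analog (1 nM–100 µM) in 50 mM Tris–HCl pH 7.4. […] Filtered, washed, counted by scintillation. IC50 taken from inhibition curves, Ki from three independent duplicate experiments (mean ± SEM).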
# [4] = target: T4, Muscarinic acetylcholine receptor M2 (Homo sapiens) (UniProt P08172); assay: Displacement of [3H]NMS from human M2 AChR expressed in CHO cell membranes at 100 uM after 1 to 2 hrs by liquid scintillation spectrometry method relative to control
# T4 sequence (whole entry): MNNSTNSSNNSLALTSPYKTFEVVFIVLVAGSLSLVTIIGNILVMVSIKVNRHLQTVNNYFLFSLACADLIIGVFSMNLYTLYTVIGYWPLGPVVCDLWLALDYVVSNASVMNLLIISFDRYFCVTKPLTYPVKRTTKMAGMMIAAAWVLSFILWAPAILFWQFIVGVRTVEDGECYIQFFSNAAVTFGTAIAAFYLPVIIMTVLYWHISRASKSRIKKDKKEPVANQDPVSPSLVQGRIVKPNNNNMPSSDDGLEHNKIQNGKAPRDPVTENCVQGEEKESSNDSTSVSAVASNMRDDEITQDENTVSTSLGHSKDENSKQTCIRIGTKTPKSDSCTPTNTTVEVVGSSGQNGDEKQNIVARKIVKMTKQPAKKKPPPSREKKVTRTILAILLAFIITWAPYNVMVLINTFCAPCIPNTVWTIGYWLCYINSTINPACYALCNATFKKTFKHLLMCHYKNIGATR
# How it was run: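 CHO membranes expressing the human subtype (20 µg protein/well) with 0.3 nM [3H]NMS and analog (1 nM–100 µM) in 50 mM Tris-HCl pH 7.4, 2 h at 25 °C. Filtered on GF/B, washed, counted by scintillation. IC50 taken from curves to give Ki; three independent experiments in duplicate.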
# [5] = target: T1, Muscarinic acetylcholine receptor (Rattus norvegicus); assay: as §1, with “release at 1 to 10” for “release at 0.1 to 10”, “25 mins in presence of scopolamine by liquid” for “25 mins by liquid”; assay type: protein assay; how it was run: as §2
# [6] = target: T5, Muscarinic acetylcholine receptor M3 (Homo sapiens, UniProt P20309); settings: CHO, at 100 µM
# Target sequence in this assay (P20309 whole entry, looked up): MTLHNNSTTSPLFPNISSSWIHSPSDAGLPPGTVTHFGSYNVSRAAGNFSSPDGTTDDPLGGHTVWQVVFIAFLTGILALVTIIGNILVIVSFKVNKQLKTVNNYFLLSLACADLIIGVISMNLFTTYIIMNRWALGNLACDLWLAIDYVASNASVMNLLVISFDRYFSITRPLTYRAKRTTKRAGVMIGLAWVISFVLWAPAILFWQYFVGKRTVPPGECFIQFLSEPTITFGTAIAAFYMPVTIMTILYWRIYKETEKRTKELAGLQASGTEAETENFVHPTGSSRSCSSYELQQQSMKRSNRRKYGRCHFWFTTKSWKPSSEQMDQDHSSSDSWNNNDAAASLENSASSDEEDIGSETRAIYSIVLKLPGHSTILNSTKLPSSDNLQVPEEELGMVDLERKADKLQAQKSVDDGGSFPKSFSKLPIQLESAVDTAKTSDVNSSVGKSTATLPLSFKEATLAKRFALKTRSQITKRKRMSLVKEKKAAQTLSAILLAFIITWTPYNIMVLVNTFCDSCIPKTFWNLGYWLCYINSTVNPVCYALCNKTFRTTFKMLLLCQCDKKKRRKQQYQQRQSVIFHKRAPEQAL
# [7] = target: T5, Muscarinic acetylcholine receptor M3; assay: Displacement of [3H]NMS from human M3 AChR expressed in CHO cell membranes after 1 to 2 hrs by liquid scintillation spectrometry method; assay type: cell-based
# Target sequence in this assay (P20309 whole entry): as the sequence (P20309 whole entry, looked up) above
smiles,measurement,setting,value
O=C(OC1CN2CCC1CC2)N(CCc1ccc(F)cc1)c1ccccc1 (racemic),Activity,[1],Active
same,pKi,[2],8.70
same,pKi,[3],8.66
same,Imax,[4],100%
same,Activity,[5],inactive
same,Imax,[6],100%
same,pKi,[7],8.59
